Test results as given in ChEMBL document CHEMBL4373698, “Biosynthesis of Nonimmunosuppressive FK506 Analogues with Antifungal Activity” (J Nat Prod, 2019).
Values after ≈ are worked out from the molar mass of the structure shown. Active and inactive are the calls of the source. The calls are words filed in the database; no cut-off is given here.

What was measured:
[1] = Immunosuppressive activity against […] mouse CD4-positive T cells assessed as inhibition of CD3/CD28-induced cell proliferation
In short: (§1)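 Spleen cells from 6–8-week B6J mice, red cells lysed; CD4+ T cells labelled with CellTrace Violet at isolation. Stimulated with anti-CD3/CD28 beads with compound for 72 h; stained for CD4 and CD44 plus near-IR live/dead dye; proliferation read by flow cytometry; IC50 from curves.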

Cryptococcus neoformans [2] = assay: Antifungal activity against Cryptococcus neoformans H99; format: functional, organism-based; conditions: var grubii H99
In short: (§2)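 H99 grown in YPD at 30 °C for 20 h, then seeded at OD600 0.01 in RPMI-MOPS-dextrose pH 7 (EUCAST microdilution). Analogues added as 2-fold dilutions from 10 μg/mL; 37 °C, 48 h; OD600 read. Growth expressed relative to no-inhibitor wells after background subtraction; IC50 calculated.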

Candida albicans [3] = assay: Antifungal activity against Candida albicans SC5314; format: functional, organism-based
In short: (§3)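 SC5314 grown in YPD at 30 °C for 16 h, washed twice and resuspended in PBS. Seeded at 1.25 × 10^5 cells per well in 100% FBS with 2-fold dilutions from 10 μg/mL; 37 °C, 24 h. XTT (500 μg/mL in PBS, menadione final 10 μM) added, 2 h at 37 °C in the dark; OD490 read; IC50.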

Aspergillus fumigatus [4] = assay: Antifungal activity against Aspergillus fumigatus Af293; format: functional, organism-based
In short: (§4)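 Af293 conidia at 10^5/mL in RPMI (8.4 g/L RPMI1640, 34.5 g/L MOPS, 20 g/L dextrose, pH 7) per EUCAST broth microdilution; 2-fold serial dilutions from 10 μg/mL; 35 °C, 48 h; OD600 read. % growth versus no-inhibitor wells after medium-only background subtraction; IC50 derived from growth curves.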

Cryptococcus neoformans [5] = assay: Synergistic antifungal activity against Cryptococcus neoformans H99 assessed as FIC index in presence of fluconazole after 48 hrs by checker board assay; format: functional, var grubii H99
In short: (§5)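 Checkerboard with fluconazole: H99 grown overnight in YPD at 30 °C, seeded at OD600 0.01 in RPMI 1640 per EUCAST. Test agent 2-fold serially diluted. FIC index calculated per strain; ≤0.5 synergy, >0.5–1.0 additive, >1.0–2.0 no interaction, >2.0 antagonism.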

[6] = Immunosuppressive activity against […] mouse CD4-positive T cell cells assessed as inhibition of CD3/CD28-induced cell proliferation after 72 hrs by FACS analysis; in short: as §1
Cryptococcus neoformans [7] = assay: Antifungal activity against Cryptococcus neoformans H99 after 48 hrs by EUCAST-based microdilution assay; format: functional, organism-based; conditions: var grubii H99 ; in short: as §2
Candida albicans [8] = assay: Antifungal activity against Candida albicans SC5314 after 24 hrs by XTT assay; format: functional, organism-based; conditions: SC5314, 24 h; in short: as §3
Aspergillus fumigatus [9] = assay: Antifungal activity against Aspergillus fumigatus Af293 after 48 hrs by EUCAST-based microdilution assay; format: functional, organism-based; conditions: Af293, 48 h; in short: as §4
Cryptococcus neoformans [10] = assay: Synergistic antifungal activity against Cryptococcus neoformans H99 in presence of 1.25 ug/ml fluconazole after 48 hrs by checker board assay; format: functional, organism-based; conditions: var grubii H99 
Cryptococcus neoformans [11] = assay: Antifungal activity against Cryptococcus neoformans harboring frr1 deletion mutant at 30 ug/ml; format: functional, organism-based
Cryptococcus neoformans [12] = assay: Synergistic antifungal activity against Cryptococcus neoformans H99 assessed as FIC index in presence of fluconazole; format: functional, var grubii H99; in short: as §5
Cryptococcus neoformans [13] = assay: Synergistic antifungal activity against Cryptococcus neoformans H99 in presence of 2.5 ug/ml fluconazole after 48 hrs by checker board assay; format: functional, organism-based; conditions: var grubii H99 

| SMILES | IC50 [6] [µg/mL] | IC50 (Cryptococcus neoformans [7]) [µg/mL] | IC50 (Candida albicans [8]) [µg/mL] | IC50 (Aspergillus fumigatus [9]) [µg/mL] | further results |
| --- | --- | --- | --- | --- | --- |
| C=CC[C@@H]1/C=C(\C)C[C@H](C)C[C@H](OC)[C@H]2O[C@@](O)(CC(=O)N3CCCC[C@H]3C(=O)O[C@H](/C(C)=C/[C@@H]3CC[C@@H](O)[C@H](OC)C3)[C@H](C)[C@@H](O)CC1=O)[C@H](C)C[C@@H]2OC | – | – | – | – | IC50 [1]: 0.513 ng/mL (≈ 0.000649 µM); IC50 (Cryptococcus neoformans [2]): 0.036 µg/mL (≈ 0.0456 µM); IC50 (Candida albicans [3]): 0.963 µg/mL (≈ 1.22 µM); IC50 (Aspergillus fumigatus [4]): 24.2 µg/mL (≈ 30.6 µM) |
| C=CC[C@@H]1/C=C(\C)C[C@H](C)C[C@H](OC)[C@H]2O[C@@](O)(C(=O)C(=O)N3CCCC[C@H]3C(=O)O[C@H](/C(C)=C/[C@@H]3CC[C@@H](O)[C@H](O)C3)[C@H](C)[C@@H](O)CC1=O)[C@H](C)C[C@@H]2OC | – | – | – | – | IC50 [1]: 0.246 ng/mL (≈ 0.000311 µM); IC50 (Cryptococcus neoformans [2]): 0.005 µg/mL (≈ 0.00633 µM); IC50 (Candida albicans [3]): 0.106 µg/mL (≈ 0.134 µM); IC50 (Aspergillus fumigatus [4]): 0.165 µg/mL (≈ 0.209 µM) |
| CC[C@@H]1/C=C(\C)C[C@H](C)C[C@H](OC)[C@H]2O[C@@](O)(C(=O)C(=O)N3CCCC[C@H]3C(=O)O[C@H](/C(C)=C/[C@@H]3CC[C@@H](O)[C@H](OC)C3)[C@H](C)[C@@H](O)CC1=O)[C@H](C)C[C@@H]2OC [ASCOMYCIN] | – | – | – | – | fractional inhibitory concentration index (FICI) (Cryptococcus neoformans [5]): 0.5 |
| CO[C@H]1C[C@@H](C)C/C(C)=C/[C@@H](C)C(=O)C[C@H](O)[C@@H](C)[C@@H](/C(C)=C/[C@@H]2CC[C@@H](O)[C@H](O)C2)OC(=O)[C@@H]2CCCCN2C(=O)C[C@]2(O)O[C@H]1[C@@H](OC)C[C@H]2C | 3.38 (≈ 4.5 µM) | 54.5 (≈ 72.7 µM) | 837 (≈ 1120 µM) | > 50 | – |
| CCC[C@@H]1/C=C(\C)C[C@H](C)C[C@H](OC)[C@H]2O[C@@](O)(CC(=O)N3CCCC[C@H]3C(=O)O[C@H](/C(C)=C/[C@@H]3CC[C@@H](O)[C@H](OC)C3)[C@H](C)[C@@H](O)CC1=O)[C@H](C)C[C@@H]2OC | 0.0255 (≈ 0.0323 µM) | 0.151 (≈ 0.191 µM) | 0.817 (≈ 1.03 µM) | 14.1 (≈ 17.8 µM) | – |
| CC[C@@H]1/C=C(\C)C[C@H](C)C[C@H](OC)[C@H]2O[C@@](O)(C(=O)C(=O)N3CCCC[C@H]3C(=O)O[C@H](/C(C)=C/[C@@H]3CC[C@@H](O)[C@H](O)C3)[C@H](C)[C@@H](O)CC1=O)[C@H](C)C[C@@H]2OC | 0.00327 (≈ 0.00421 µM) | 0.027 (≈ 0.0347 µM) | 0.079 (≈ 0.102 µM) | 12.2 (≈ 15.7 µM) | – |
| CCC[C@@H]1/C=C(\C)C[C@H](C)C[C@H](OC)[C@H]2O[C@@](O)(CC(=O)N3CCCC[C@H]3C(=O)O[C@H](/C(C)=C/[C@@H]3CC[C@@H](O)[C@H](O)C3)[C@H](C)[C@@H](O)CC1=O)[C@H](C)C[C@@H]2OC | 0.0459 (≈ 0.059 µM) | 8.85 (≈ 11.4 µM) | 4.26 (≈ 5.48 µM) | > 50 | – |
| CO[C@H]1C[C@@H](C)C/C(C)=C/[C@@H](C)C(=O)C[C@H](O)[C@@H](C)[C@@H](/C(C)=C/[C@@H]2CC[C@@H](O)[C@H](OC)C2)OC(=O)[C@@H]2CCCCN2C(=O)C[C@]2(O)O[C@H]1[C@@H](OC)C[C@H]2C | 1.98 (≈ 2.6 µM) | 2.47 (≈ 3.23 µM) | 6.07 (≈ 7.95 µM) | 230 (≈ 302 µM) | fractional inhibitory concentration index (FICI) (Cryptococcus neoformans [5]): 0.5; IC50 (Cryptococcus neoformans [10]): 0.125 µg/mL; Activity (Cryptococcus neoformans [11]): inactive |
| C=CC[C@@H]1/C=C(\C)C[C@H](C)C[C@H](OC)[C@H]2O[C@@](O)(CC(=O)N3CCCC[C@H]3C(=O)O[C@H](/C(C)=C/[C@@H]3CC[C@@H](O)[C@H](O)C3)[C@H](C)[C@@H](O)CC1=O)[C@H](C)C[C@@H]2OC | – | – | – | – | IC50 [1]: 15.1 ng/mL (≈ 0.0194 µM); IC50 (Cryptococcus neoformans [2]): 0.154 µg/mL (≈ 0.198 µM); IC50 (Candida albicans [3]): 2.8 µg/mL (≈ 3.6 µM); IC50 (Aspergillus fumigatus [4]): 29.8 µg/mL (≈ 38.4 µM) |
| C=CC[C@@H]1/C=C(\C)C[C@H](C)C[C@H](OC)[C@H]2O[C@@](O)(C(=O)C(=O)N3CCCC[C@H]3C(=O)O[C@H](/C(C)=C/[C@@H]3CC[C@@H](O)[C@H](OC)C3)[C@H](C)[C@@H](O)CC1=O)[C@H](C)C[C@@H]2OC [TACROLIMUS ANHYDROUS] | – | – | – | – | IC50 [1]: 0.027 ng/mL (≈ 3.36e-05 µM); IC50 (Cryptococcus neoformans [2]): 0.001 µg/mL (≈ 0.00124 µM); IC50 (Candida albicans [3]): 0.005 µg/mL (≈ 0.00622 µM); IC50 (Aspergillus fumigatus [4]): 0.015 µg/mL (≈ 0.0187 µM); fractional inhibitory concentration index (FICI) (Cryptococcus neoformans [12]): 0.38 |
| CC[C@@H]1/C=C(\C)C[C@H](C)C[C@H](OC)[C@H]2O[C@@](O)(CC(=O)N3CCCC[C@H]3C(=O)O[C@H](/C(C)=C/[C@@H]3CC[C@@H](O)[C@H](OC)C3)[C@H](C)[C@@H](O)CC1=O)[C@H](C)C[C@@H]2OC | 0.025 (≈ 0.0321 µM) | 0.355 (≈ 0.456 µM) | 0.662 (≈ 0.851 µM) | 7.82 (≈ 10.1 µM) | fractional inhibitory concentration index (FICI) (Cryptococcus neoformans [5]): 0.19; IC50 (Cryptococcus neoformans [13]): 0.031 µg/mL; Activity (Cryptococcus neoformans [11]): inactive |
| C=CC[C@@H]1/C=C(\C)C[C@H](C)C[C@H](OC)[C@H]2O[C@@](O)(CC(=O)N3CCC[C@H]3C(=O)O[C@H](/C(C)=C/[C@@H]3CC[C@@H](O)[C@H](O)C3)[C@H](C)[C@@H](O)CC1=O)[C@H](C)C[C@@H]2OC | 0.886 (≈ 1.16 µM) | 221 (≈ 290 µM) | 3440 (≈ 4520 µM) | > 50 | – |
| CC[C@@H]1/C=C(\C)C[C@H](C)C[C@H](OC)[C@H]2O[C@@](O)(CC(=O)N3CCCC[C@H]3C(=O)O[C@H](/C(C)=C/[C@@H]3CC[C@@H](O)[C@H](O)C3)[C@H](C)[C@@H](O)CC1=O)[C@H](C)C[C@@H]2OC | 0.258 (≈ 0.338 µM) | 3.3 (≈ 4.32 µM) | 2.85 (≈ 3.73 µM) | 307 (≈ 402 µM) | fractional inhibitory concentration index (FICI) (Cryptococcus neoformans [5]): 0.19; IC50 (Cryptococcus neoformans [10]): 0.0625 µg/mL; Activity (Cryptococcus neoformans [11]): inactive |
| CCC[C@@H]1/C=C(\C)C[C@H](C)C[C@H](OC)[C@H]2O[C@@](O)(C(=O)C(=O)N3CCCC[C@H]3C(=O)O[C@H](/C(C)=C/[C@@H]3CC[C@@H](O)[C@H](O)C3)[C@H](C)[C@@H](O)CC1=O)[C@H](C)C[C@@H]2OC | 0.00172 (≈ 0.00218 µM) | 0.033 (≈ 0.0417 µM) | 0.059 (≈ 0.0745 µM) | 0.415 (≈ 0.524 µM) | – |
